Test results as given in ChEMBL document CHEMBL3112527, “Quinoline-pyrimidine hybrids: synthesis, antiplasmodial activity, SAR, and mode of action studies” (J Med Chem, 2014).
Values after ≈ are worked out from the molar mass of the structure shown. Active and inactive are the calls of the source. The calls are words filed in the database; no cut-off is given here.

Key:
Plasmodium falciparum [1] = assay: Antiplasmodial activity against chloroquine-resistant asexual erythrocytic stage of Plasmodium falciparum Dd2 assessed as parasite growth inhibition by lactate dehydrogenase assay; assay type: functional, organism-based
Method in brief: (§1)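 Parasite lactate dehydrogenase assay (modified Makler method). Samples held as 20 mg/mL stocks in DMSO, diluted on test day. Full dose-response: starting at 10 μg/mL, 2-fold serial dilution in complete medium over 10 concentrations down to 0.02 μg/mL. Chloroquine, artesunate and MMV390048 served as references. IC50 from nonlinear dose-response curve fitting; mean of three independent experiments.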

Coxsackievirus B4 [2] = assay: Antiviral activity against Coxsackievirus B4 infected in human HeLa cells assessed as inhibition of virus-induced cytopathicity; assay type: functional, organism-based
Method in brief: (§2)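 Confluent monolayers (HEL, Vero, HeLa or CrFK, as applicable) were inoculated with 100 CCID50 of virus, with 1 CCID50 being the dose that infects 50% of cultures. Infection ran in the presence of varying compound concentrations. Inhibition of virus-induced cytopathicity was scored against infected cultures left untreated.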

[3] = Selectivity index, ratio of CC50 for cat CRFK cells to IC50 for chloroquine-resistant asexual erythrocytic stage of Plasmodium falciparum Dd2; assay type: functional
Method in brief: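 Ratio of CRFK CC50 (μM) to Dd2 IC50 […]. CC50 is the 50% cytotoxic concentration in feline kidney CRFK cells, measured as cell viability by colorimetric formazan-based MTS assay. Dd2 IC50 is from the parasite LDH growth-inhibition assay.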

Human betaherpesvirus 5 [4] = assay: Antiviral activity against Cytomegalovirus Davis infected in HEL cells assessed as inhibition of virus-induced cytopathicity; assay type: functional, organism-based
[5] = system: Vesicular stomatitis virus; assay: Antiviral activity against Vesicular stomatitis virus infected in HEL cells assessed as inhibition of virus-induced cytopathicity; assay type: functional, organism-based
Method in brief: (§3)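 Confluent monolayers in 96-well plates were inoculated with 100 CCID50 of virus in the presence of varying concentrations of compound. Read-out was inhibition of virus-induced cytopathicity, compared with untreated infected cultures. Cytotoxicity was judged microscopically or by MTT viability staining.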

Human alphaherpesvirus 1 [6] = assay: Antiviral activity against HSV-1 KOS infected in HEL cells assessed as inhibition of virus-induced cytopathicity; assay type: functional, organism-based; method in brief: as §2
Vaccinia virus = assay: Antiviral activity against Vaccinia virus infected in HEL cells assessed as inhibition of virus-induced cytopathicity; assay type: functional, organism-based; conditions: Orthopoxvirus vaccinia; method in brief: as §3
Human respirovirus 3 = assay: Antiviral activity against parainfluenza virus 3 infected in African green monkey Vero cells assessed as inhibition of virus-induced cytopathicity; assay type: functional, organism-based; method in brief: as §2
Influenza A virus H3N2 = assay: Antiviral activity against Influenza A virus H3N2 infected in MDCK cells assessed as inhibition of virus-induced cytopathicity; assay type: functional, organism-based; method in brief: as §3
Human alphaherpesvirus 3 = assay: Antiviral activity against Varicella-zoster virus infected in HEL cells assessed as inhibition of virus-induced cytopathicity; assay type: functional, organism-based
Coxsackievirus B4 [7] = assay: Antiviral activity against Coxsackievirus B4 infected in African green monkey Vero cells assessed as inhibition of virus-induced cytopathicity; assay type: functional, organism-based; method in brief: as §2
Sindbis virus = assay: Antiviral activity against Sindbis virus infected in African green monkey Vero cells assessed as inhibition of virus-induced cytopathicity; assay type: functional, organism-based
Human alphaherpesvirus 2 = assay: Antiviral activity against HSV-2 G infected in HEL cells assessed as inhibition of virus-induced cytopathicity; assay type: functional, organism-based; conditions: strain G; method in brief: as §2
[8] = n-octanol-PBS buffer distribution coefficient, log D of the compound at pH 7.4 after 24 hrs by HPLC analysis; assay type: physicochemical
[9] = system: Mammalian orthoreovirus 1; assay: Antiviral activity against Reovirus 1 infected in African green monkey Vero cells assessed as inhibition of virus-induced cytopathicity; assay type: functional, organism-based; method in brief: as §2
Feline coronavirus = assay: Antiviral activity against Feline coronavirus infected in cat CRFK cells assessed as inhibition of virus-induced cytopathicity; assay type: functional, organism-based; method in brief: as §2
Human betaherpesvirus 5 [10] = assay: Antiviral activity against Cytomegalovirus AD169 infected in HEL cells assessed as inhibition of virus-induced cytopathicity; assay type: functional, organism-based
Punta Toro virus = assay: Antiviral activity against Punta Toro virus infected in African green monkey Vero cells assessed as inhibition of virus-induced cytopathicity; assay type: functional, organism-based; method in brief: as §2
[11] = Solubility of the compound in octanol at pH 7.4 by HPLC analysis; assay type: physicochemical
Plasmodium falciparum [12] = assay: Antiplasmodial activity against chloroquine-sensitive asexual erythrocytic stage of Plasmodium falciparum D10 assessed as parasite growth inhibition by lactate dehydrogenase assay; assay type: functional, organism-based; method in brief: as §1
[13] = Cytotoxicity against human HeLa cells assessed as alteration of cell morphology by microscopic analysis; assay type: cell-based; conditions: read-out: MIC
Method in brief: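 Cells (Vero, HEL, MDCK or HeLa) were exposed to a range of sample concentrations. The value reported is the concentration required to cause a microscopically detectable alteration of normal cell morphology.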

[14] = Cytotoxicity against cat CRFK cells assessed as cell viability by MTS assay; assay type: cell-based, Felis catus
Method in brief: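 CRFK cells were exposed to varying sample concentrations. Cell viability was measured with the colorimetric formazan-based MTS assay, and the 50% cytotoxic concentration (CC50) was derived from it.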

[15] = system: Respiratory syncytial virus; assay: Antiviral activity against Respiratory syncytial virus infected in human HeLa cells assessed as inhibition of virus-induced cytopathicity; assay type: functional, organism-based; method in brief: as §2
[16] = system: Vesicular stomatitis virus; assay: Antiviral activity against Vesicular stomatitis virus infected in human HeLa cells assessed as inhibition of virus-induced cytopathicity; assay type: functional, organism-based; method in brief: as §3
Influenza A virus = assay: Antiviral activity against influenza A virus H1N1 infected in MDCK cells assessed as inhibition of virus-induced cytopathicity; assay type: functional, organism-based; method in brief: as §3
[17] = Aqueous solubility of the compound in PBS buffer at pH 7.4 after 24 hrs by HPLC analysis; assay type: physicochemical; conditions: pH 7.4, 24 h
Felid alphaherpesvirus 1 = assay: Antiviral activity against Feline herpesvirus infected in cat CRFK cells assessed as inhibition of virus-induced cytopathicity; assay type: functional, organism-based; method in brief: as §2
Human alphaherpesvirus 1 [18] = assay: Antiviral activity against thymidine kinase-negative acyclovir-resistant HSV-1 KOS infected in HEL cells assessed as inhibition of virus-induced cytopathicity; assay type: functional, organism-based; method in brief: as §3

SMILES	IC50 (Plasmodium falciparum [1]) [nM]	inhibition (Coxsackievirus B4 [2])	Ratio CC50/IC50 [3]	inhibition (Human betaherpesvirus 5 [4])	inhibition [5]	inhibition (Human alphaherpesvirus 1 [6])	inhibition (Vaccinia virus)	inhibition (Human respirovirus 3)	inhibition (Influenza A virus H3N2)	inhibition (Human alphaherpesvirus 3)	inhibition (Coxsackievirus B4 [7])	inhibition (Sindbis virus)	inhibition (Human alphaherpesvirus 2)	logD at 24 h [8]	inhibition [9]	inhibition (Feline coronavirus)	inhibition (Human betaherpesvirus 5 [10])	inhibition (Punta Toro virus)	solubility [11] [µM]	IC50 (Plasmodium falciparum [12]) [nM]	also measured
Clc1ccc2c(NCCCCCCCCNc3ccnc(Cl)n3)ccnc2c1	883	inactive	9	inactive	inactive	inactive	inactive	inactive	inactive	inactive	inactive	inactive	inactive	1.48	inactive	inactive	inactive	inactive	2.41 (≈ 1.01 µg/mL)	912	MCC [13]: 4 µM; CC50 [14]: 8000 nM; inhibition [15]: inactive; inhibition [16]: inactive; inhibition (Influenza A virus): inactive; solubility [17]: 0.08 µM (≈ 0.0335 µg/mL); inhibition (Felid alphaherpesvirus 1): inactive; inhibition (Human alphaherpesvirus 1 [18]): inactive
Clc1ccc2c(NCCCCNc3nccc(Cl)n3)ccnc2c1	193	inactive	>518	inactive	inactive	inactive	inactive	inactive	inactive	inactive	inactive	inactive	inactive	0.742	inactive	inactive	inactive	inactive	3.86 (≈ 1.4 µg/mL)	179	MCC [13]: 100 µM; CC50 [14]: > 100000 nM; inhibition [15]: inactive; inhibition [16]: inactive; inhibition (Influenza A virus): inactive; solubility [17]: 0.7 µM (≈ 0.254 µg/mL); inhibition (Felid alphaherpesvirus 1): inactive; inhibition (Human alphaherpesvirus 1 [18]): inactive
Clc1ccc2c(NCCNc3nccc(Cl)n3)ccnc2c1	7680	inactive	>12.53	inactive	inactive	inactive	inactive	inactive	inactive	inactive	inactive	inactive	inactive	0.501	inactive	inactive	inactive	inactive	2.85 (≈ 0.952 µg/mL)	2510	MCC [13]: > 100 µM; CC50 [14]: > 100000 nM; inhibition [15]: inactive; inhibition [16]: inactive; inhibition (Influenza A virus): inactive; solubility [17]: 0.9 µM (≈ 0.301 µg/mL); inhibition (Felid alphaherpesvirus 1): inactive; inhibition (Human alphaherpesvirus 1 [18]): inactive
Clc1ccc2c(NCCCNc3ccnc(N4CCOCC4)n3)ccnc2c1	404	inactive	>247	inactive	inactive	inactive	inactive	inactive	inactive	inactive	inactive	inactive	inactive	0.363	inactive	inactive	inactive	inactive	1.27 (≈ 0.507 µg/mL)	70	MCC [13]: 100 µM; CC50 [14]: > 100000 nM; inhibition [15]: inactive; inhibition [16]: inactive; inhibition (Influenza A virus): inactive; solubility [17]: 0.55 µM (≈ 0.219 µg/mL); inhibition (Felid alphaherpesvirus 1): inactive; inhibition (Human alphaherpesvirus 1 [18]): inactive
Clc1ccc2c(NCCCOc3nccc(Cl)n3)ccnc2c1	204	inactive	>490	inactive	inactive	inactive	inactive	inactive	inactive	inactive	inactive	inactive	inactive	1.04	inactive	inactive	inactive	inactive	2.19 (≈ 0.765 µg/mL)	304	MCC [13]: > 100 µM; CC50 [14]: > 100000 nM; inhibition [15]: inactive; inhibition [16]: inactive; inhibition (Influenza A virus): inactive; solubility [17]: 0.2 µM (≈ 0.0698 µg/mL); inhibition (Felid alphaherpesvirus 1): inactive; inhibition (Human alphaherpesvirus 1 [18]): inactive
Clc1ccc2c(NCCCNc3ccnc(Cl)n3)ccnc2c1	207	inactive	>483	inactive	inactive	inactive	inactive	inactive	inactive	inactive	inactive	inactive	inactive	0.229	inactive	inactive	inactive	inactive	1.01 (≈ 0.352 µg/mL)	270	MCC [13]: > 100 µM; CC50 [14]: > 100000 nM; inhibition [15]: inactive; inhibition [16]: inactive; inhibition (Influenza A virus): inactive; solubility [17]: 0.6 µM (≈ 0.209 µg/mL); inhibition (Felid alphaherpesvirus 1): inactive; inhibition (Human alphaherpesvirus 1 [18]): inactive
Clc1ccc2c(NCCCNc3nccc(N4CCNCC4)n3)ccnc2c1	2000	inactive	36	inactive	inactive	inactive	inactive	inactive	inactive	inactive	inactive	inactive	inactive	0.102	inactive	inactive	inactive	inactive	0.75 (≈ 0.298 µg/mL)	113	MCC [13]: 100 µM; CC50 [14]: 74000 nM; inhibition [15]: inactive; inhibition [16]: inactive; inhibition (Influenza A virus): inactive; solubility [17]: 0.6 µM (≈ 0.239 µg/mL); inhibition (Felid alphaherpesvirus 1): inactive; inhibition (Human alphaherpesvirus 1 [18]): inactive
